Results: ChEMBL document CHEMBL1212925, “Replacement of imidazolyl by pyridyl in biphenylmethylenes results in selective CYP17 and dual CYP17/CYP11B1 inhibitors for the treatment of prostate cancer” (J Med Chem, 2010)

Key:
[1] = biological target: T1, Steroid 17-alpha-hydroxylase/17,20 lyase (Homo sapiens, UniProt P05093); assay: Inhibition of human CYP17 expressed in Escherichia coli
T1 sequence (P05093 whole entry): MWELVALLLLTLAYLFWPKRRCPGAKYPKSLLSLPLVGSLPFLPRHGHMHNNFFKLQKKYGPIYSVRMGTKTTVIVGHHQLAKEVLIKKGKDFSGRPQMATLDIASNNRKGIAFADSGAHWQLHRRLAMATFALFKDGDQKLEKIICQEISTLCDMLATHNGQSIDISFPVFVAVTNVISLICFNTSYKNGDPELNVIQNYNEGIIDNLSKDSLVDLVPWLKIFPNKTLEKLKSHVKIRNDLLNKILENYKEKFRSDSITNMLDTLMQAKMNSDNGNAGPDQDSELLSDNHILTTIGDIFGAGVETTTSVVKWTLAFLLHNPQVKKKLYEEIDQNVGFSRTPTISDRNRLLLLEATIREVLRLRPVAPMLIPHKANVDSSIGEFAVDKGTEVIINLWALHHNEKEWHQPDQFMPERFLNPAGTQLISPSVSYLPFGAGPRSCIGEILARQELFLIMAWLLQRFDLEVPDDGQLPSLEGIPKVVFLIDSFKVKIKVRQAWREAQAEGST
In short: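 Enzyme source: 50 000 sediment of homogenized E. coli co-expressing human CYP17 and NADPH-P450 reductase. Substrate and product separated by HPLC with UV detection.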

[2] = biological target: T2, Cytochrome P450 11B1, mitochondrial (Homo sapiens, UniProt P15538); assay: Inhibition of human CYP11B1 expressed in hamster fibroblast
T2 sequence (P15538 whole entry): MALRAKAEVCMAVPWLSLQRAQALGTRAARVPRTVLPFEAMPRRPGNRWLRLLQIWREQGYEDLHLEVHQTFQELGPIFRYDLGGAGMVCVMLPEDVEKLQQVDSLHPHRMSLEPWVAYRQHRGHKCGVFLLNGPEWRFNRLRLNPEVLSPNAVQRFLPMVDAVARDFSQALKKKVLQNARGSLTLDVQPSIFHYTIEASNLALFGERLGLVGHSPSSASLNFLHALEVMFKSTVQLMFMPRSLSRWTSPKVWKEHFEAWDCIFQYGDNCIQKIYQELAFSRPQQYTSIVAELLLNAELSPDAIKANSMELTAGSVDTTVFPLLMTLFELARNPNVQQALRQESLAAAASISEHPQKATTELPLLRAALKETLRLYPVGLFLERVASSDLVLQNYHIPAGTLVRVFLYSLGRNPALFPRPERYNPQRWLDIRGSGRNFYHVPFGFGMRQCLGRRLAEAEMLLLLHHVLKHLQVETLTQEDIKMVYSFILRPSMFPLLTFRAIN
In short: (§1)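 V79 MZh hamster fibroblasts expressing human CYP11B1 or CYP11B2 incubated with [14C]11-deoxycorticosterone substrate at 100 nM and inhibitor at varied concentrations. Product formation monitored by HPTLC with phosphoimager. IC50 from mean of at least three tests; SD within 5%.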

[3] = biological target: Cytochrome P450 3A4 (Homo sapiens, UniProt P08684); assay: Inhibition of recombinant CYP3A4 expressed in baculovirus-infected insect microsome; type: ADME
Sequence of Cytochrome P450 3A4 (P08684 whole entry): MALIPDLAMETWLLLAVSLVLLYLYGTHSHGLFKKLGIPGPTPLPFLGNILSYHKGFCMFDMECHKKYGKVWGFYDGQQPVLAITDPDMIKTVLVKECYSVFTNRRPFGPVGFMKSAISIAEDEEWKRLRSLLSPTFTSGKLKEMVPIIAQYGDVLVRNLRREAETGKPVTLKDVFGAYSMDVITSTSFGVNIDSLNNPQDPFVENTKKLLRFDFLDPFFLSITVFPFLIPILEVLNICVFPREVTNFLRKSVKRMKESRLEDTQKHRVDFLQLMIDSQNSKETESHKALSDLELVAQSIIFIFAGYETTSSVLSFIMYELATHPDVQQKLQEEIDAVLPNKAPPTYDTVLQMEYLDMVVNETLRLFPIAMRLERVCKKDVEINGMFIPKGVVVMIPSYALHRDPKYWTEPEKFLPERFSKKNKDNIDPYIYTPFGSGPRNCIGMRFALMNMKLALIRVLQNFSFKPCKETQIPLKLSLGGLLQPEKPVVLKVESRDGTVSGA

[4] = biological target: T3, Cytochrome P450 11B2, mitochondrial (Homo sapiens, UniProt P19099); assay: Inhibition of human CYP11B2 expressed in hamster fibroblast; in short: as §1
T3 sequence (P19099 whole entry): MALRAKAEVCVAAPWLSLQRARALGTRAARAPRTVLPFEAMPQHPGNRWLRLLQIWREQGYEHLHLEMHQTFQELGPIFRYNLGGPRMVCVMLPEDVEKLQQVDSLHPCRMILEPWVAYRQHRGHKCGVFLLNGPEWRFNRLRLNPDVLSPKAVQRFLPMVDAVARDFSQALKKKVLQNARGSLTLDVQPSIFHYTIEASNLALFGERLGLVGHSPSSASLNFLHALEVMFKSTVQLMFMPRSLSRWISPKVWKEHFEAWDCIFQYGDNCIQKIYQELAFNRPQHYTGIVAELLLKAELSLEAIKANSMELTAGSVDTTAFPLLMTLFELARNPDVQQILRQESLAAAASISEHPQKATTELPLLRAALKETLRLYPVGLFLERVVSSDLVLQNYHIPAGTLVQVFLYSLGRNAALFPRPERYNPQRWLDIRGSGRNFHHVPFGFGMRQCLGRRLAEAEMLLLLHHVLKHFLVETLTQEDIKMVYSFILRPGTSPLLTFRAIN

[5] = biological target: T4, Aromatase (Homo sapiens, UniProt P11511); assay: Inhibition of human placental CYP19
T4 sequence (P11511 whole entry): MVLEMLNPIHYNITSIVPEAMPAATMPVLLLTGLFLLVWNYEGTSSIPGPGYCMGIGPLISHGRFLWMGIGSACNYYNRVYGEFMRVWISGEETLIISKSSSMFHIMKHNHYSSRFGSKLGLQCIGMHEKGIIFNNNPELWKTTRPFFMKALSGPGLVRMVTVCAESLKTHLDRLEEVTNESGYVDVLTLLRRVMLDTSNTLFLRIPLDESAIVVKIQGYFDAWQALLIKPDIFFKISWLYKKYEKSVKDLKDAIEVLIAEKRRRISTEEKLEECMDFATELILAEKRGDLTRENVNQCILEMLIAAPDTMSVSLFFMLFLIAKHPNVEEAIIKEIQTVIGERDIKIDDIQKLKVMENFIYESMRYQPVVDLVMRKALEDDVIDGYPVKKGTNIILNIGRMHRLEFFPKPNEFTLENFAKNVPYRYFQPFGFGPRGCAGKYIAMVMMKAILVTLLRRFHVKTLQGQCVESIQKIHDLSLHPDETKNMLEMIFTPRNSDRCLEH
In short: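 Human placental microsomes with [1β-3H]androstenedione substrate at 500 nM, run in vitro. IC50 values are means of at least three tests; SD within 5%.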

| Structure (SMILES) | IC50 [1] [nM] | IC50 [2] [nM] | IC50 [3] [nM] | IC50 [4] [nM] | IC50 [5] [nM] |
| --- | --- | --- | --- | --- | --- |
| CC(C)(C)OC(=O)Nc1ccc(-c2ccc(Cc3ccncc3)cc2)cc1NC(=O)OC(C)(C)C | > 10000 |  |  |  |  |
| CC(C)(C)OC(=O)Nc1ccc(-c2ccc(Cc3ccncc3)cc2)cc1F | > 10000 |  |  |  |  |
| Oc1ccc(-c2ccc(Cc3ccncc3)cc2)cc1 | 248 | 251 | 3210 | 341 | 3070 |
| c1cc(Cc2ccc(-c3ccsc3)cc2)ccn1 | 647 | 415 |  | 331 |  |
| c1csc(-c2ccc(Cc3ccncc3)cc2)c1 | 647 | 422 |  | 796 |  |
| Nc1ccc(-c2ccc(Cc3ccncc3)cc2)cc1 | 408 | 522 | 2450 | 406 | 24500 |
| CC(C)(C(=O)c1cccnc1)c1cccnc1 [METYRAPONE] | > 10000 |  |  |  |  |
| Fc1ccc(-c2ccc(Cc3ccncc3)cc2)cc1F | 598 | 4740 |  | 273 |  |
| Oc1ccc(-c2ccc(Cc3cccnc3)cc2)cc1 | 4040 |  |  |  |  |
| Oc1ccc(-c2ccc(Cc3ccncc3)cc2)cc1F |  | 850 |  | 210 | 2690 |
| COc1ccc2cc(-c3ccc(Cc4ccncc4)cc3)ccc2c1 | 2000 |  |  |  |  |
| CCC(c1ccc(-c2ccc(OC)cc2)cc1)n1ccnc1 (centres undefined) | > 5000 |  |  |  |  |
| CCC(c1ccncc1)c1ccc(-c2ccc(OC)cc2)cc1 (centres undefined) | 1610 |  |  |  |  |
| NC(=O)c1ccc(-c2ccc(Cc3ccncc3)cc2)cc1 | 1790 |  |  |  |  |
| CC(C)(C)OC(=O)Nc1ccc(-c2ccc(Cc3ccncc3)cc2)cc1 | 1370 |  |  |  |  |
| CC(=O)Nc1cccc(-c2ccc(Cc3ccncc3)cc2)c1 | 876 | 307 |  | 567 |  |
| COc1ccc(-c2ccc(Cc3ccncc3)cc2)cc1F | 3340 |  |  |  |  |
| Oc1ccc(-c2ccc(C(O)n3ccnc3)cc2)cc1 (centres undefined) | > 5000 |  |  |  |  |
| Nc1ccc(-c2ccc(Cc3ccncc3)cc2)cc1N |  | 902 |  | 367 | > 25000 |
| CCC(c1ccc(-c2ccc(OC)cc2)cc1)c1cccnc1 (centres undefined) | > 5000 |  |  |  |  |
| COc1ccc(-c2ccc(Cc3ccncc3)cc2)cc1NC(=O)OC(C)(C)C | > 10000 |  |  |  |  |
| CC(=O)Nc1ccc(-c2ccc(Cc3ccncc3)cc2)cc1 | > 5000 |  |  |  |  |
| Oc1ccc2cc(-c3ccc(Cc4ccncc4)cc3)ccc2c1 | 438 | 627 | 1140 | 1130 |  |
| c1cc(Cc2ccc(-c3ccc4[nH]ccc4c3)cc2)ccn1 | 760 | 469 |  | 231 |  |
